The source made the active and inactive calls. The calls are words filed in the database; no cut-off is given here.
What was measured:
[1] = molecular target: T1, Mu-type opioid receptor (Homo sapiens, UniProt P35372); experiment: Agonist activity at human mu opioid receptor expressed in CHO cells assessed as increase in ERK phosphorylation after 10 mins; format: functional, cell-based
Procedure, shortened: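 CHO cells stably expressing human MOR1 (~800 fmol/mg membrane protein), serum-starved 30 min at 37°C, then treated 10 min, with naloxone present where indicated. Lysates were run on SDS-PAGE and immunoblotted for total ERK1/2, then stripped and reprobed for phospho-ERK (Tyr204), with HRP chemiluminescence detection. Densitometry; at least three experiments in triplicate.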

[2] = species: Homo sapiens; experiment: Selectivity for human recombinant kappa opioid receptor over human recombinant delta opioid receptor
[3] = molecular target: T1, Mu-type opioid receptor; experiment: Agonist activity at human recombinant mu opioid receptor expressed in CHO cells by [35S]GTP-gamma-S binding assay relative to DAMGO; format: functional, cell-based
[4] = molecular target: T1, Mu-type opioid receptor; experiment: Agonist activity at human recombinant mu opioid receptor expressed in CHO cells by [35S]GTP-gamma-S binding assay; format: functional, cell-based
[5] = species: Homo sapiens; experiment: Selectivity for human recombinant kappa opioid receptor over human recombinant mu opioid receptor
[6] = molecular target: T1, Mu-type opioid receptor; experiment: Displacement of [125I]IOXY from human recombinant mu opioid receptor expressed in CHO cells; format: cell-based
[7] = molecular target: T2, Kappa-type opioid receptor (Homo sapiens, UniProt P41145); experiment: Displacement of [125I]IOXY from human recombinant kappa opioid receptor expressed in CHO cells; format: cell-based
T2 sequence (P41145 whole entry): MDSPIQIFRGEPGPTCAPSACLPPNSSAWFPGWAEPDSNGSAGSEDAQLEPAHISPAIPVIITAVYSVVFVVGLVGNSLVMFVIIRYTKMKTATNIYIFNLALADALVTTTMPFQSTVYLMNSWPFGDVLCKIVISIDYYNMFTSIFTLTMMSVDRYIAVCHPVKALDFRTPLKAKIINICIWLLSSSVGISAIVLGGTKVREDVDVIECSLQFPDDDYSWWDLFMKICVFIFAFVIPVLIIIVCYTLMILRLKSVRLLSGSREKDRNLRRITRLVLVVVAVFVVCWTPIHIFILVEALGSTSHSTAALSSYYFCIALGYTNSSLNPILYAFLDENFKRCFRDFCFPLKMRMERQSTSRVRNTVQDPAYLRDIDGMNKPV

[8] = molecular target: Delta-type opioid receptor (Homo sapiens, UniProt P41143); experiment: Displacement of [125I]IOXY from human recombinant delta opioid receptor expressed in CHO cells; format: cell-based
Chain of Delta-type opioid receptor (P41143 whole entry): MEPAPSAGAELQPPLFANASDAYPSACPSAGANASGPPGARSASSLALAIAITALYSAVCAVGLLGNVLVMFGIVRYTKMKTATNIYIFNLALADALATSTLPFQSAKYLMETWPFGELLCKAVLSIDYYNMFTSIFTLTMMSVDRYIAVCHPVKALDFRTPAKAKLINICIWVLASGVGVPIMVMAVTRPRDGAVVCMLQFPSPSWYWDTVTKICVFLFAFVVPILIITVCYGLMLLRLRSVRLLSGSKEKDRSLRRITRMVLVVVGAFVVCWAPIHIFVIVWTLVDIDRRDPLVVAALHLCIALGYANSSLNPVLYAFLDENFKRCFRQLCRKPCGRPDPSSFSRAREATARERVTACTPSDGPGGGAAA

[9] = molecular target: T2, Kappa-type opioid receptor; experiment: Agonist activity at human recombinant kappa opioid receptor expressed in CHO cells by [35S]GTPgammaS binding assay relative to (-)-U50,488; format: functional, cell-based
[10] = molecular target: T2, Kappa-type opioid receptor; experiment: Agonist activity at human recombinant kappa opioid receptor expressed in CHO cells by [35S]GTP-gamma-S binding assay; format: functional, cell-based
[11] = molecular target: T1, Mu-type opioid receptor; experiment: Agonist activity at mu opioid receptor expressed in HEK293 cells assessed as induction of beta-arrestin-2-GFP plasma membrane translocation at 10 uM after 10 mins; format: functional, cell-based
Procedure, shortened: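 HEK-293 cells stably expressing MOR (~1000 fmol/mg membrane protein), or transiently expressing MOR1, were transiently transfected with βarr2-GFP (2 μg), with or without GRK2 (1.5 μg). After 24–36 h at 37°C and 30 min serum starvation, basal images were taken. Drug was then applied at 10 μM for 10 min, with confocal imaging each minute; cells shown at 5 min. At least 3 independent experiments.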

T1 sequence (P35372 whole entry): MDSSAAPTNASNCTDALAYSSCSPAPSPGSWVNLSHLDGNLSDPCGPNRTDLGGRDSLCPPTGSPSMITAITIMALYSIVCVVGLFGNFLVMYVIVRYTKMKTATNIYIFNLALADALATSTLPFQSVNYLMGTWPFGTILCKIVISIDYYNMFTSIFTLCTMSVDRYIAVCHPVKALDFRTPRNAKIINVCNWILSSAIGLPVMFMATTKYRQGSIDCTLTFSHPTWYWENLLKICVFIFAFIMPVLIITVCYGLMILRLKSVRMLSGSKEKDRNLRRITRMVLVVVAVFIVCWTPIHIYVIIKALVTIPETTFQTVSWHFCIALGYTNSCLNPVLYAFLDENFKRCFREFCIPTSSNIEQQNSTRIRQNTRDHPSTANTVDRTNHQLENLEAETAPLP

| SMILES | Activity [1] | Ratio Ki [2] | Emax [3] | EC50 [4] | Ratio Ki [5] | Ki [6] | Ki [7] | Ki [8] | Emax [9] | EC50 [10] | Activity [11] |
| --- | --- | --- | --- | --- | --- | --- | --- | --- | --- | --- | --- |
| COC(=O)[C@@H]1C[C@H](OC(=O)c2ccc(Br)cc2)C(=O)[C@H]2[C@@]1(C)CC[C@H]1C(=O)O[C@H](c3ccoc3)C[C@]21C | Dose-dependent effect | 2 | 108% | 4890 nM | 0.01 |  |  |  |  |  |  |
| COC(=O)[C@@H]1C[C@H](NS(C)(=O)=O)C(=O)[C@H]2[C@@]1(C)CC[C@H]1C(=O)O[C@H](c3ccoc3)C[C@]21C |  | > 38 |  |  | > 38 | > 10000 nM | 260 nM | > 10000 nM |  |  |  |
| COC(=O)[C@@H]1C[C@H](NS(=O)(=O)c2ccccc2)C(=O)[C@H]2[C@@]1(C)CC[C@H]1C(=O)O[C@H](c3ccoc3)C[C@]21C |  | > 7 |  |  | > 7 | > 10000 nM | 1400 nM | > 10000 nM |  |  |  |
| COC(=O)[C@@H]1C[C@H](OC(=O)c2cc3ccccc3o2)C(=O)[C@H]2[C@@]1(C)CC[C@H]1C(=O)O[C@H](c3ccoc3)C[C@]21C |  | 8 | 104% | 1680 nM | 0.14 | 10 nM | 70 nM | 580 nM | 109% | 1120 nM |  |
| COC(=O)[C@@H]1C[C@H](NC(=O)c2ccccc2)C(=O)[C@H]2[C@@]1(C)CC[C@H]1C(=O)O[C@H](c3ccoc3)C[C@]21C | Dose-dependent effect | 0.11 | 134% | 360 nM | 0.0004 | 3.1 nM | 7430 nM | 810 nM |  |  | Active |
| COC(=O)[C@@H]1C[C@H](NC(C)=O)C(=O)[C@H]2[C@@]1(C)CC[C@H]1C(=O)O[C@H](c3ccoc3)C[C@]21C |  | > 330 |  |  | 13 | 4180 nM | 30 nM | > 10000 nM | 108% | 120 nM |  |
| COC(=O)[C@@H]1C[C@H](OC(=O)C2CCCCC2)C(=O)[C@H]2[C@@]1(C)CC[C@H]1C(=O)O[C@H](c3ccoc3)C[C@]21C |  | > 5 |  |  | 0.5 | 1030 nM | 2010 nM | > 10000 nM |  |  |  |
| COC(=O)[C@@H]1C[C@H](OC(=O)c2ccsc2)C(=O)[C@H]2[C@@]1(C)CC[C@H]1C(=O)O[C@H](c3ccoc3)C[C@]21C |  | 9 | 108% | 690 nM | 0.16 | 10 nM | 80 nM | 690 nM | 95% | 840 nM |  |
| COC(=O)[C@@H]1C[C@H](OC(=O)c2cccc(OC)c2)C(=O)[C@H]2[C@@]1(C)CC[C@H]1C(=O)O[C@H](c3ccoc3)C[C@]21C |  | 2 | 72% | 1670 nM | 0.05 | 30 nM | 550 nM | 1140 nM | 97% | 3590 nM |  |
| COC(=O)[C@@H]1C[C@H](O)C(=O)[C@H]2[C@@]1(C)CC[C@H]1C(=O)O[C@H](c3ccoc3)C[C@]21C [SALVINORIN B] |  |  |  |  |  | > 10000 nM |  | > 10000 nM |  |  |  |
| COC(=O)[C@@H]1C[C@H](OC(=O)c2ccc3ccccc3c2)C(=O)[C@H]2[C@@]1(C)CC[C@H]1C(=O)O[C@H](c3ccoc3)C[C@]21C |  | > 2 |  |  | 0.03 | 180 nM | 5490 nM | > 10000 nM |  |  |  |
| COC(=O)[C@@H]1C[C@H](OC(=O)c2cccc([N+](=O)[O-])c2)C(=O)[C@H]2[C@@]1(C)CC[C@H]1C(=O)O[C@H](c3ccoc3)C[C@]21C |  | > 12 |  |  | > 12 | > 10000 nM | 800 nM | > 10000 nM |  |  |  |
| COC(=O)[C@@H]1C[C@H](OC(=O)c2ccccc2OC)C(=O)[C@H]2[C@@]1(C)CC[C@H]1C(=O)O[C@H](c3ccoc3)C[C@]21C |  | > 43 |  |  | 7 | 1640 nM | 230 nM | > 10000 nM |  |  |  |
| COC(=O)[C@@H]1C[C@H](SC(=O)c2ccccc2)C(=O)[C@H]2[C@@]1(C)CC[C@H]1C(=O)O[C@H](c3ccoc3)C[C@]21C |  | 1.4 |  |  | 0.21 | 290 nM | 1410 nM | 1930 nM |  |  |  |
| COC(=O)[C@@H]1C[C@H](OC(=O)c2ccccc2[N+](=O)[O-])C(=O)[C@H]2[C@@]1(C)CC[C@H]1C(=O)O[C@H](c3ccoc3)C[C@]21C |  | > 11 |  |  | 8 | 7550 nM | 900 nM | > 10000 nM |  |  |  |
| COC(=O)[C@@H]1C[C@H](OC(=O)c2ccccc2)C(=O)[C@H]2[C@@]1(C)CC[C@H]1C(=O)O[C@H](c3ccoc3)C[C@]21C |  | 12 |  |  | 0.13 |  |  |  |  |  |  |
| COC(=O)[C@@H]1C[C@H](OC(=O)c2ccc([N+](=O)[O-])cc2)C(=O)[C@H]2[C@@]1(C)CC[C@H]1C(=O)O[C@H](c3ccoc3)C[C@]21C | Dose-dependent effect | 0.45 | 46% | 1370 nM | 13 | 260 nM | 570 nM | > 10000 nM |  |  |  |
| COC(=O)[C@@H]1C[C@H](OC(=O)c2ccccc2Br)C(=O)[C@H]2[C@@]1(C)CC[C@H]1C(=O)O[C@H](c3ccoc3)C[C@]21C |  | > 100 |  |  | 1.2 |  |  |  |  |  |  |
| COC(=O)[C@@H]1C[C@H](OC(=O)c2cccc3ccccc23)C(=O)[C@H]2[C@@]1(C)CC[C@H]1C(=O)O[C@H](c3ccoc3)C[C@]21C |  | > 24 |  |  | > 24 | > 10000 nM | 410 nM | > 10000 nM |  |  |  |
| COC(=O)[C@@H]1C[C@H](OC(=O)c2cccc(Br)c2)C(=O)[C@H]2[C@@]1(C)CC[C@H]1C(=O)O[C@H](c3ccoc3)C[C@]21C |  | > 100 |  |  | 1.6 |  |  |  |  |  |  |
| COC(=O)[C@@H]1C[C@H](OC(=O)c2cccs2)C(=O)[C@H]2[C@@]1(C)CC[C@H]1C(=O)O[C@H](c3ccoc3)C[C@]21C |  | 5 | 95% | 1150 nM | 0.04 |  |  |  |  |  |  |
| COC(=O)[C@@H]1C[C@H](OC(=O)c2ccc(OC)cc2)C(=O)[C@H]2[C@@]1(C)CC[C@H]1C(=O)O[C@H](c3ccoc3)C[C@]21C | Dose-dependent effect | 3 | 94% | 830 nM | 0.12 | 70 nM | 540 nM | 1860 nM | 106% | 2610 nM |  |

Source: ChEMBL document CHEMBL1144846, “Herkinorin analogues with differential beta-arrestin-2 interactions” (J Med Chem, 2008)
